Measured values: ChEMBL document CHEMBL1151986, “Antineoplastic agents. 570. Isolation and structure elucidation of bacillistatins 1 and 2 from a marine Bacillus silvestris” (2009)
Converted amounts (≈) assume the structure as drawn. The source made the active and inactive calls. No cut-off for these calls is given here.

Legend:
DU-145 = assay: Cytotoxicity against human DU145 cells after 48 hrs by sulforhodamine B assay; assay type: functional; conditions: DU-145, 48 h
Outline: (§1)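 Cells were grown in RPMI-1640 with 5% fetal bovine serum in 96-well plates for 24 h, then exposed to serial dilutions in DMSO vehicle for 48 h. Plates were fixed with trichloroacetic acid, stained with sulforhodamine B and read for optical density. GI50 is the concentration giving a 50% reduction in net protein increase.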

KM-20L2 = assay: Cytotoxicity against human KM20L2 cells after 48 hrs by sulforhodamine B assay; assay type: functional; conditions: KM-20L2, 48 h; outline: as §1
NCI-H460 = assay: Cytotoxicity against human NCI-H460 cells after 48 hrs by sulforhodamine B assay; assay type: functional; conditions: NCI-H460, 48 h; outline: as §1
MCF7 = assay: Cytotoxicity against human MCF7 cells after 48 hrs by sulforhodamine B assay; assay type: functional; conditions: MCF7, 48 h; outline: as §1
SF-268 = assay: Cytotoxicity against human SF268 cells after 48 hrs by sulforhodamine B assay; assay type: functional; conditions: SF-268, 48 h; outline: as §1
BXPC-3 = assay: Cytotoxicity against human BxPC3 cells after 48 hrs by sulforhodamine B assay; assay type: functional; conditions: BXPC-3, 48 h; outline: as §1
Streptococcus pyogenes [1] = assay: Antibacterial activity against Streptococcus pyogenes clinical isolate by broth microdilution assay in presence of 25% heat inactivated human serum; assay type: functional
Streptococcus pneumoniae [2] = assay: Antibacterial activity against Streptococcus pneumoniae by broth microdilution assay in presence of 25% heat inactivated human serum; assay type: functional
P388 = assay: Cytotoxicity against mouse P388 cells after 48 hrs by coulter counter method; assay type: functional; conditions: P388, 48 h, read-out: ED50 (the source's name)
Outline: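 Murine lymphocytic leukemia P388 cells were preincubated for 24 h in Fisher medium with 10% horse serum, then incubated 48 h with serial dilutions in DMSO vehicle. Cells were counted on a Coulter particle counter, and ED50 was taken as the concentration giving 50% growth inhibition.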

Neisseria gonorrhoeae = assay: Antibacterial activity against Neisseria gonorrhoeae ATCC 49226 at 64 ug/mL by broth microdilution assay; assay type: functional, organism-based
Enterobacter cloacae = assay: Antibacterial activity against Enterobacter cloacae ATCC 13047 at 64 ug/mL by broth microdilution assay; assay type: functional, organism-based
[3] = tested on: Stenotrophomonas maltophilia; assay: Antibacterial activity against Stenotrophomonas maltophilia ATCC 13637 at 64 ug/mL by broth microdilution assay; assay type: functional, organism-based
Escherichia coli = assay: Antibacterial activity against Escherichia coli ATCC 25922 at 64 ug/mL by broth microdilution assay; assay type: functional, organism-based
Enterococcus faecalis = assay: Antibacterial activity against Enterococcus faecalis ATCC 29212 at 64 ug/mL by broth microdilution assay; assay type: functional, organism-based
Micrococcus luteus = assay: Antibacterial activity against Micrococcus luteus Presque Isle 456 at 64 ug/mL by broth microdilution assay; assay type: functional, organism-based
Staphylococcus aureus = assay: Antibacterial activity against Staphylococcus aureus ATCC 29213 at 64 ug/mL by broth microdilution assay; assay type: functional, organism-based
Cryptococcus neoformans = assay: Antifungal activity against Cryptococcus neoformans ATCC 90112 at 64 ug/mL by broth microdilution assay; assay type: functional, organism-based
Candida albicans = assay: Antifungal activity against Candida albicans ATCC 90028 at 64 ug/mL by broth microdilution assay; assay type: functional, organism-based
Streptococcus pyogenes [4] = assay: Antibacterial activity against Streptococcus pyogenes clinical isolate by broth microdilution assay; assay type: functional
Streptococcus pneumoniae [5] = assay: Antibacterial activity against multidrug-resistant Streptococcus pneumoniae ATCC 700673 by broth microdilution assay; assay type: functional
Streptococcus pneumoniae [6] = assay: Antibacterial activity against Streptococcus pneumoniae ATCC 6303 by broth microdilution assay; assay type: functional
Streptococcus pneumoniae [7] = assay: Antibacterial activity against penicillin-resistant Streptococcus pneumoniae clinical isolate by broth microdilution assay; assay type: functional

| SMILES | GI50 (DU-145) [µg/mL] | GI50 (KM-20L2) [µg/mL] | GI50 (NCI-H460) [µg/mL] | GI50 (MCF7) [µg/mL] | GI50 (SF-268) [µg/mL] | GI50 (BXPC-3) [µg/mL] | MIC (Streptococcus pyogenes [1]) [µg/mL] | MIC (Streptococcus pneumoniae [2]) [µg/mL] | EC50 (P388) [µg/mL] | Activity (Neisseria gonorrhoeae) | Activity (Enterobacter cloacae) | Activity [3] | Activity (Escherichia coli) | Activity (Enterococcus faecalis) | Activity (Micrococcus luteus) | Activity (Staphylococcus aureus) | Activity (Cryptococcus neoformans) | Activity (Candida albicans) | MBC (Streptococcus pyogenes [4]) [µg/mL] | MIC (Streptococcus pyogenes [4]) [µg/mL] | other results |
| --- | --- | --- | --- | --- | --- | --- | --- | --- | --- | --- | --- | --- | --- | --- | --- | --- | --- | --- | --- | --- | --- |
| CC[C@H](C)[C@H]1OC(=O)[C@H](C(C)C)NC(=O)[C@H](C)OC(=O)[C@@H](C(C)C)NC(=O)[C@@H]([C@@H](C)CC)OC(=O)[C@H](C(C)C)NC(=O)[C@H](C)OC(=O)[C@@H](C(C)C)NC(=O)[C@@H](CC(C)C)OC(=O)[C@H](C(C)C)NC(=O)[C@H](C)OC(=O)[C@@H](C(C)C)NC1=O | 0.00086 (≈ 0.746 nM) | 0.00026 (≈ 0.225 nM) | 0.00045 (≈ 0.39 nM) | 0.00031 (≈ 0.269 nM) | 0.0018 (≈ 1.56 nM) | 0.00034 (≈ 0.295 nM) | > 64 | > 64 | 0.013 (≈ 11.3 nM) | inactive | inactive | inactive | inactive | inactive | inactive | inactive | inactive | inactive | > 16 | 2 (≈ 1730 nM) | MBC (Streptococcus pneumoniae [5]): < 0.5 µg/mL; MIC (Streptococcus pneumoniae [5]): < 0.5 µg/mL; MBC (Streptococcus pneumoniae [6]): 2 µg/mL (≈ 1730 nM); MIC (Streptococcus pneumoniae [6]): 1 µg/mL (≈ 867 nM); MBC (Streptococcus pneumoniae [7]): 1 µg/mL (≈ 867 nM); MIC (Streptococcus pneumoniae [7]): 1 µg/mL (≈ 867 nM) |
| CC[C@H](C)[C@H]1OC(=O)[C@H](C(C)C)NC(=O)[C@H](C)OC(=O)[C@@H](C(C)C)NC(=O)[C@@H]([C@@H](C)CC)OC(=O)[C@H](C(C)C)NC(=O)[C@H](C)OC(=O)[C@@H](C(C)C)NC(=O)[C@@H]([C@@H](C)CC)OC(=O)[C@H](C(C)C)NC(=O)[C@H](C)OC(=O)[C@@H](C(C)C)NC1=O [BACILLISTATIN 1] | 0.0015 (≈ 1.3 nM) | 0.00087 (≈ 0.754 nM) | 0.0023 (≈ 1.99 nM) | 0.00061 (≈ 0.529 nM) | 0.00045 (≈ 0.39 nM) | 0.00095 (≈ 0.824 nM) | > 64 | > 64 | 0.023 (≈ 19.9 nM) | inactive | inactive | inactive | inactive | inactive | inactive | inactive | inactive | inactive | > 32 | 2 (≈ 1730 nM) | MBC (Streptococcus pneumoniae [5]): 1 µg/mL (≈ 867 nM); MIC (Streptococcus pneumoniae [5]): < 0.5 µg/mL; MBC (Streptococcus pneumoniae [6]): 4 µg/mL (≈ 3470 nM); MIC (Streptococcus pneumoniae [6]): 2 µg/mL (≈ 1730 nM); MBC (Streptococcus pneumoniae [7]): 2 µg/mL (≈ 1730 nM); MIC (Streptococcus pneumoniae [7]): 1 µg/mL (≈ 867 nM) |
| CC(C)[C@@H]1NC(=O)[C@H](C)OC(=O)[C@@H](C(C)C)NC(=O)[C@@H](C(C)C)OC(=O)[C@H](C(C)C)NC(=O)[C@H](C)OC(=O)[C@@H](C(C)C)NC(=O)[C@@H](C(C)C)OC(=O)[C@H](C(C)C)NC(=O)[C@H](C)OC(=O)[C@@H](C(C)C)NC(=O)[C@@H](C(C)C)OC1=O [VALINOMYCIN] | 0.0035 (≈ 3.15 nM) | 0.0008 (≈ 0.72 nM) | 0.0025 (≈ 2.25 nM) | 0.001 (≈ 0.9 nM) | 0.0027 (≈ 2.43 nM) | 0.0019 (≈ 1.71 nM) | – | – | 0.12 (≈ 108 nM) | – | – | – | – | – | – | – | – | – | – | – | – |
